# Reference: ChEMBL document CHEMBL3526154, “Metabolism, pharmacokinetics, tissue distribution, and stability studies of the prodrug analog of an anti-hepatitis B virus dinucleoside phosphorothioate” (Drug Metab Dispos, 2012)
# Experiments:
# Details in all cases: in vivo; call rule not given here
# Rattus norvegicus [1] = experiment: AUC in female Sprague-Dawley rat at 10 mg/kg, po administered as single dose by liquid scintillation counting analysis; assay type: ADME, organism-based, Plasma; parameters: dose 10 mg/kg, route oral
# Outline: (§1)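 Single dose of [³⁵S]-labelled prodrug to rats, i.v. tail-vein bolus in 25% PEG 400/75% saline or oral gavage in 0.05 M citric acid buffer pH 2.5, 5 ml/kg. Retro-orbital blood into EDTA at 1, 4 or 24 h; plasma by centrifugation. Radioactivity by liquid scintillation counting as µg-Eq/ml. Noncompartmental sparse-sampling analysis gives Cmax and AUC; nine rats per sex.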
# Rattus norvegicus [2] = experiment: Tmax in female Sprague-Dawley rat at 10 mg/kg, po administered as single dose by liquid scintillation counting analysis; assay type: ADME, organism-based; parameters: dose 10 mg/kg, route oral
# Outline: (§2)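 Radioactivity in plasma from rats given a single [35S]-labelled dose, iv (tail vein, 25% PEG 400/75% saline) or oral gavage (0.05 M citric acid, pH 2.5), sampled at 1, 4 and 24 h, measured by liquid scintillation as µg-Eq/ml. Elimination t1/2 and Tmax were derived by noncompartmental analysis with sparse sampling, from nine male and nine female rats.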
# [3] = Drug excretion in female Sprague-Dawley rat feces at 10 mg/kg, iv administered as bolus dose measured at 0 to 24 hrs post-dose by liquid scintillation counting analysis; assay type: ADME, organism-based; parameters: dose 10 mg/kg, route intravenous
# Outline: (§3)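 Single [³⁵S]-prodrug dose to rats, i.v. tail-vein bolus (PEG 400/saline vehicle) or oral gavage (citric acid buffer pH 2.5), 5 ml/kg. Urine and feces collected ~1, 4 and 24 h postdose. Radioactivity counted by liquid scintillation and expressed as % of administered dose. Mean and S.D. from nine rats per sex.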
# [4] = Drug excretion in female Sprague-Dawley rat urine at 10 mg/kg, iv administered as bolus dose measured at 4 to 24 hrs post-dose by liquid scintillation counting analysis; assay type: ADME, organism-based; parameters: dose 10 mg/kg, route intravenous; outline: as §3
# Blood = experiment: Drug uptake in Sprague-Dawley rat blood at 10 mg/kg, po administered as single dose measured at 4 hrs post-dose by liquid scintillation counting analysis; assay type: ADME, organism-based; parameters: dose 10 mg/kg, route oral
# Outline: (§4)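 Single i.v. tail-vein bolus or oral gavage of [³⁵S]-prodrug to rats, 5 ml/kg. Euthanised by i.p. pentobarbital overdose at 1, 4 or 24 h. Retro-orbital blood collected; liver, lung, kidney, heart, brain and spleen frozen. Tissues homogenised, solubilised and counted by liquid scintillation. Radioactivity given as µg-Eq/g and % of dose.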
# Rattus norvegicus [5] = experiment: Terminal half life in female Sprague-Dawley rat at 10 mg/kg, iv administered as bolus dose by liquid scintillation counting analysis; assay type: ADME, organism-based; parameters: dose 10 mg/kg, route intravenous; outline: as §2
# [6] = Drug excretion in female Sprague-Dawley rat urine at 10 mg/kg, po administered as single dose measured at 4 to 24 hrs post-dose by liquid scintillation counting analysis; assay type: ADME, organism-based; parameters: dose 10 mg/kg, route oral; outline: as §3
# Rattus norvegicus [7] = experiment: AUC in female Sprague-Dawley rat at 10 mg/kg, iv administered as bolus dose by liquid scintillation counting analysis; assay type: ADME, organism-based, Plasma; parameters: dose 10 mg/kg, route intravenous; outline: as §1
# Spleen = experiment: Drug uptake in Sprague-Dawley rat spleen at 10 mg/kg, po administered as single dose measured at 1 to 24 hrs post-dose by liquid scintillation counting analysis; assay type: ADME, organism-based; parameters: dose 10 mg/kg, route oral
# Outline: (§5)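 [35S]-labelled prodrug given once to rats, iv bolus via tail vein (25% PEG 400/75% saline) or oral gavage (0.05 M citric acid buffer, pH 2.5), 5 ml/kg. Rats euthanised at 1, 4 or 24 h. Liver, lung, kidney, heart, brain, spleen, tail and retro-orbital plasma were collected. Samples were homogenised and solubilised, and radioactivity was counted by liquid scintillation. Values are µg-equivalent/ml or g and % of dose.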
# Rattus norvegicus [8] = experiment: Drug recovery in male Sprague-Dawley rat at 10 mg/kg, po administered as single dose measured after 24 hrs by liquid scintillation counting analysis; assay type: ADME, organism-based; parameters: dose 10 mg/kg, route oral
# Outline: (§6)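 Rats got a single i.v. bolus or oral gavage dose of [³⁵S]-prodrug at 5 ml/kg over a 24 h study. Radioactivity in blood, tissues, carcass, urine and feces measured by liquid scintillation counting. Total recovery given as % of administered dose at 24 h.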
# Rattus norvegicus [9] = experiment: Drug recovery in male Sprague-Dawley rat at 10 mg/kg, iv administered as bolus dose measured after 24 hrs by liquid scintillation counting analysis; assay type: ADME, organism-based; parameters: dose 10 mg/kg, route intravenous; outline: as §6
# Brain [10] = experiment: Drug uptake in Sprague-Dawley rat brain at 10 mg/kg, iv administered as bolus dose measured at 1 to 24 hrs post-dose by liquid scintillation counting analysis; assay type: ADME, organism-based; parameters: dose 10 mg/kg, route intravenous; outline: as §4
# [11] = Drug excretion in female Sprague-Dawley rat urine at 10 mg/kg, po administered as single dose measured at 1 to 4 hrs post-dose by liquid scintillation counting analysis; assay type: ADME, organism-based; parameters: dose 10 mg/kg, route oral; outline: as §3
# Rattus norvegicus [12] = experiment: AUC in male Sprague-Dawley rat at 10 mg/kg, po administered as single dose by liquid scintillation counting analysis; assay type: ADME, organism-based, Plasma; parameters: dose 10 mg/kg, route oral; outline: as §1
# Rattus norvegicus [13] = experiment: Cmax in male Sprague-Dawley rat at 10 mg/kg, po administered as single dose by liquid scintillation counting analysis; assay type: ADME, organism-based; parameters: dose 10 mg/kg, route oral; outline: as §1
# Heart [14] = experiment: Drug uptake in Sprague-Dawley rat heart at 10 mg/kg, iv administered as bolus dose measured at 1 to 24 hrs post-dose by liquid scintillation counting analysis; assay type: ADME, organism-based; parameters: dose 10 mg/kg, route intravenous; outline: as §4
# [15] = Drug excretion in female Sprague-Dawley rat urine at 10 mg/kg, iv administered as bolus dose measured at 0 to 24 hrs post-dose by liquid scintillation counting analysis; assay type: ADME, organism-based; parameters: dose 10 mg/kg, route intravenous; outline: as §3
# Rattus norvegicus [16] = experiment: Cmax in female Sprague-Dawley rat at 10 mg/kg, po administered as single dose by liquid scintillation counting analysis; assay type: ADME, organism-based; parameters: dose 10 mg/kg, route oral; outline: as §1
# [17] = Drug excretion in male Sprague-Dawley rat feces at 10 mg/kg, po administered as single dose measured at 0 to 24 hrs post-dose by liquid scintillation counting analysis; assay type: ADME, organism-based; parameters: dose 10 mg/kg, route oral; outline: as §3
# Heart [18] = experiment: Drug uptake in Sprague-Dawley rat heart at 10 mg/kg, po administered as single dose measured at 1 to 24 hrs post-dose by liquid scintillation counting analysis; assay type: ADME, organism-based; parameters: dose 10 mg/kg, route oral; outline: as §4
# [19] = Drug excretion in male Sprague-Dawley rat feces at 10 mg/kg, po administered as single dose measured at 1 to 4 hrs post-dose by liquid scintillation counting analysis; assay type: ADME, organism-based; parameters: dose 10 mg/kg, route oral; outline: as §3
# [20] = Drug excretion in female Sprague-Dawley rat urine at 10 mg/kg, po administered as single dose measured at 0 to 1 hr post-dose by liquid scintillation counting analysis; assay type: ADME, organism-based; parameters: dose 10 mg/kg, route oral; outline: as §3
# [21] = Drug excretion in female Sprague-Dawley rat feces at 10 mg/kg, iv administered as bolus dose measured at 4 to 24 hrs post-dose by liquid scintillation counting analysis; assay type: ADME, organism-based; parameters: dose 10 mg/kg, route intravenous; outline: as §3
# Rattus norvegicus [22] = experiment: Drug recovery in female Sprague-Dawley rat at 10 mg/kg, iv administered as bolus dose measured after 24 hrs by liquid scintillation counting analysis; assay type: ADME, organism-based; parameters: dose 10 mg/kg, route intravenous; outline: as §6
# [23] = Drug excretion in male Sprague-Dawley rat urine at 10 mg/kg, po administered as single dose measured at 4 to 24 hrs post-dose by liquid scintillation counting analysis; assay type: ADME, organism-based; parameters: dose 10 mg/kg, route oral; outline: as §3
# [24] = Drug excretion in male Sprague-Dawley rat urine at 10 mg/kg, iv administered as bolus dose measured at 0 to 1 hr post-dose by liquid scintillation counting analysis; assay type: ADME, organism-based; parameters: dose 10 mg/kg, route intravenous; outline: as §3
# Plasma = experiment: Drug uptake in Sprague-Dawley rat plasma at 10 mg/kg, po administered as single dose measured at 4 hrs post-dose by liquid scintillation counting analysis; assay type: ADME, organism-based; parameters: dose 10 mg/kg, route oral; outline: as §5
# Kidney = experiment: Drug uptake in Sprague-Dawley rat kidney at 10 mg/kg, iv administered as bolus dose measured at 1 to 24 hrs post-dose by liquid scintillation counting analysis; assay type: ADME, organism-based; parameters: dose 10 mg/kg, route intravenous; outline: as §4
# Brain [25] = experiment: Drug uptake in Sprague-Dawley rat brain at 10 mg/kg, po administered as single dose measured at 1 to 24 hrs post-dose by liquid scintillation counting analysis; assay type: ADME, organism-based; parameters: dose 10 mg/kg, route oral; outline: as §4
compound,measurement,setting,value
CO[C@@H]1[C@H](OP(=O)(OC[C@H]2O[C@@H](n3cnc4c(N)ncnc43)C[C@@H]2O)[35S]COC(=O)OC(C)C)[C@@H](CO)O[C@H]1n1ccc(=O)[nH]c1=O (some centres undefined),AUC,Rattus norvegicus [1],27.37 ugequiv.h/ml
same,Tmax,Rattus norvegicus [2],4 h
same,Drug excretion,[3],9.44%
same,Drug excretion,[4],36.79%
same,Drug uptake,Blood,Active
same,beta t1/2,Rattus norvegicus [5],9 h
same,Drug excretion,[6],34.78%
same,AUC,Rattus norvegicus [7],35.21 ugequiv.h/ml
same,Drug uptake,Spleen,<= 0.5%
same,Drug recovery,Rattus norvegicus [8],83%
same,Drug recovery,Rattus norvegicus [9],83.7%
same,Drug uptake,Brain [10],<= 0.5%
same,Drug excretion,[11],2.04%
same,AUC,Rattus norvegicus [12],26.86 ugequiv.h/ml
same,Cmax,Rattus norvegicus [13],2.53 ugequiv/ml
same,Drug uptake,Heart [14],<= 0.5%
same,Drug excretion,[15],58.94%
same,Cmax,Rattus norvegicus [16],2.5 ugequiv/ml
same,Drug excretion,[17],35.71%
same,Drug uptake,Heart [18],<= 0.5%
same,Drug excretion,[19],0.01%
same,Drug excretion,[20],0.16%
same,Drug excretion,[21],9.44%
same,Drug recovery,Rattus norvegicus [22],84.9%
same,Drug excretion,[23],33.73%
same,Drug excretion,[24],22.83%
same,Drug uptake,Plasma,Active
same,Drug uptake,Kidney,Active
same,Drug uptake,Brain [25],<= 0.5%
